The source made the active and inactive calls. The calls are words filed in the database; no cut-off is given here.

For one assay, the system named is HL-60. The assay can be described thus: Antiproliferative activity against HL60 cells by WST-1 assay. Conditions: Homo sapiens. For orientation: Tetrazolium assays rely on reduction of a dye to a coloured formazan, in cell work by metabolically active cells.
A further assay addresses T1, Bcl-2-like protein 2 (Homo sapiens, UniProt Q92843).
T1 sequence (Q92843 whole entry): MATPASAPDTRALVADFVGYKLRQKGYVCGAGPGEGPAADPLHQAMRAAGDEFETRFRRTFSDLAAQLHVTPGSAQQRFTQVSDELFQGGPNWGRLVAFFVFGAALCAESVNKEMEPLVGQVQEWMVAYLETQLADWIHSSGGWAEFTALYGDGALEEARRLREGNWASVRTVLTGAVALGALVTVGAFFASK
The assay can be described thus: Inhibition of Bclw by FP assay. In short, it runs like this: (§1)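 Run in 20 mM potassium phosphate pH 7.4 with 1 mM EDTA, 50 mM NaCl and 0.05% Pluronic F-68, at 10% final DMSO. Polarization read at ex 485/em 535 nm after 2 h at room temperature.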

In assay [1] the target is Apoptosis regulator Bcl-2 (Homo sapiens) (UniProt P10415). The assay can be described thus: Inhibition of Bcl2 by FP assay. In a few lines:
as §1

The target of assay [2] is Bcl-2-like protein 1 (Homo sapiens) (UniProt Q07817). The experiment in a line: Inhibition of BclXL by FP assay. In a few lines:
as §1

Sequence of Apoptosis regulator Bcl-2 (Homo sapiens) (P10415 whole entry): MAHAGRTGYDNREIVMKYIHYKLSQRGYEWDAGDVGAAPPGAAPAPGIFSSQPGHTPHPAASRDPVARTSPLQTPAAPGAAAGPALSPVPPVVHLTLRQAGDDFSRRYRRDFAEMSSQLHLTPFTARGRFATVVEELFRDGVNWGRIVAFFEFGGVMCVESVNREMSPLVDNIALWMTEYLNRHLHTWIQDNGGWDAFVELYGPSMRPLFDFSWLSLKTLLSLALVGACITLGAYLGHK
Sequence of Bcl-2-like protein 1 (Homo sapiens) (Q07817 whole entry): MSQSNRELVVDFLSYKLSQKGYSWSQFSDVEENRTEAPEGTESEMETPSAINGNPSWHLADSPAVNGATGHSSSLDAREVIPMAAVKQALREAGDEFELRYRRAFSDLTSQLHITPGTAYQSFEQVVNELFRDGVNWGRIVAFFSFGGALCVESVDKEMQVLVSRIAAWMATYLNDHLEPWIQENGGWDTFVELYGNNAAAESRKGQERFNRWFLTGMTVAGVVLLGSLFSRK

For orientation: GI50 means the concentration at which growth is held to half of that of the control. Low readings indicate greater sensitivity of the cells, high ones lower sensitivity of the cells. For orientation: IC50 means the concentration that inhibits the measured activity by half. High values mean weaker potency, low ones greater potency. The molecule `CCCCc1c(-c2ccccc2OC)ncn1Cc1cccc(-c2ccccc2)c1` had a 50% growth inhibitory concentration (GI50) with HL-60 of 13 µM. The molecule further returned an IC50 on Bcl-2-like protein 2 of 26.9 µM. Besides, the outcome in assay [1] and in assay [2] was inactive.
`CCCc1c(-c2ccccc2Oc2ccccc2)ncn1Cc1ccccc1OC` came in with a 50% growth inhibitory concentration (GI50) in the assay on HL-60 of 12.5 µM. For the same molecule, 14 µM corresponded to half-maximal inhibition on Bcl-2-like protein 2 (IC50). Further, the outcome in assay [1] and in assay [2] was inactive.
For the molecule `CCCCc1c(-c2ccccc2Oc2ccccc2)ncn1CCc1ccccc1OC`, in the assay on HL-60, the GI50 was 9.43 µM. In addition, at Bcl-2-like protein 2, the IC50 came to 8.09 µM. In addition, the outcome in assay [1] and in assay [2] was inactive.
